Experimental data from ChEMBL document CHEMBL2034823, “Synthesis and antiviral activity of certain second generation methylenecyclopropane nucleosides” (Bioorg Med Chem, 2012).

Legend:
[1] = Antiviral activity against HHV-6A infected in human HSB2 cells assessed as reduction in viral DNA after 7 days by hybridization assay; type: functional, cell-based, Human herpesvirus 6A; details: Human betaherpesvirus 6A, HSB2, 168 h
Outline: (§1)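 Compound serially diluted in medium. Uninfected HSB-2 cells were infected with HHV-6A (GS)-infected HSB-2 cells, and Molt-3 cells with HHV-6B (Z29)-infected Molt-3 cells. Incubation 7 days at 37 °C. Lysis in 4.5 M NaCl/1.2 M NaOH, then transfer to nylon membrane. Viral DNA quantified by digoxigenin-probe hybridization and EC50 calculated. Duplicate wells.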

Human betaherpesvirus 5 = experiment: Antiviral activity against HCMV infected in human HFF cells assessed as reduction in cytopathic effect after 8 days by plaque reduction assay; type: functional, organism-based; details: Human betaherpesvirus 5, HFF, 192 h
Outline: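 HFF monolayers seeded 2 days ahead and infected with AD169 at about 30 plaques per well, with 1 h adsorption. Compound was then added in MEM with 2% FBS, L-glutamine, penicillin, gentamycin and pooled human gamma globulin. After 8 days, neutral red stain and plaque counts by stereomicroscope. EC50 interpolated. Duplicate wells.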

[2] = Cytotoxicity against human HFF cells after 3 to 8 days by crystal voilet staining; type: cell-based
Outline: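 Uninfected HFF cells exposed to the same concentrations as in the CPE assays (3 days for HSV, 7 for VZV, […]). Stained with crystal violet. CC50 is the concentration reducing cell number by 50%. Duplicate wells.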

Human alphaherpesvirus 2 = experiment: Antiviral activity against HSV-2 infected in human HFF cells assessed as reduction in cytopathic effect after 3 days by crystal violet staining; type: functional, organism-based; details: Human alphaherpesvirus 2, HFF, 72 h
Outline: (§2)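 Compound diluted over HFF monolayers, then HSV-1 (E-377) or HSV-2 (MS) added at MOI about 0.01 PFU/cell. Held 3 days in humidified 5% CO2. Stained 4 h with 0.1% crystal violet in formalin, rinsed, dried 24 h, and absorbance read at 595 nm. EC50 is 50% CPE reduction. Duplicate wells.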

[3] = Cytotoxicity against human HSB2 cells after 7 days by Cell-Titer Glo assay; type: cell-based, CCRF-HSB-2
Outline: (§3)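 Uninfected Akata, BCBL1, HSB-2 or MOLT-3 cells incubated with compound for seven days under the matching antiviral-assay conditions. CellTiter-Glo added and luminescence read. CC50 is the concentration reducing cell number by 50%.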

Human gammaherpesvirus 8 = experiment: Antiviral activity against HHV-8 infected in human BCBL1 cells assessed as reduction in viral DNA after 7 days by qPCR analysis; type: functional, organism-based; details: Human gammaherpesvirus 8, BCBL1, 168 h
Outline: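 BCBL1 cells kept in RPMI 1640 with 10% FBS, penicillin, gentamycin and L-glutamine. Lytic infection induced with phorbol 12-myristate 13-acetate, then cells added to triplicate compound dilutions. Incubation 7 days at 37 °C in humidified CO2. EC50 is the concentration halving viral DNA accumulation.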

[4] = Cytotoxicity against human Akata cells after 7 days by Cell-Titer Glo assay; type: cell-based; outline: as §3
[5] = Cytotoxicity against human BCBL1 cells after 7 days by Cell-Titer Glo assay; type: cell-based; outline: as §3
Human alphaherpesvirus 3 = experiment: Antiviral activity against VZV infected in human HFF cells assessed as reduction in cytopathic effect after 7 days by crystal violet staining; type: functional, organism-based; details: Human alphaherpesvirus 3, HFF, 168 h
[6] = Antiviral activity against HHV-6B infected in human Molt3 cells assessed as reduction in viral DNA after 7 days by hybridization assay; type: functional, cell-based, Human herpesvirus 6B; details: Human betaherpesvirus 6B, MOLT-3, 168 h; outline: as §1
Human gammaherpesvirus 4 = experiment: Antiviral activity against EBV Akata infected in human Akata cells assessed as reduction in viral DNA after 72 hrs by hybridization assay; type: functional, organism-based; details: human gammaherpesvirus 4, Akata
Outline: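 Akata cells kept in RPMI 1640 with 10% FBS, L-glutamine, penicillin and gentamicin. Latent infection was switched to productive by adding goat anti-human IgG, and cells were seeded into compound dilutions made in growth medium. After 72 h the DNA was denatured and blotted onto nylon membrane. Viral DNA was measured with a digoxigenin-labeled probe plus anti-hapten antibody. EC50 is the concentration halving viral DNA. Duplicate wells.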

[7] = Cytotoxicity against human MOLT3 cells after 7 days by Cell-Titer Glo assay; type: cell-based, MOLT-3; outline: as §3
Human alphaherpesvirus 1 = experiment: Antiviral activity against HSV-1 infected in human HFF cells assessed as reduction in cytopathic effect after 3 days by crystal violet staining; type: functional, organism-based; details: Human alphaherpesvirus 1, HFF, 72 h; outline: as §2

Row | IC50 [1] [µM] | IC50 (Human betaherpesvirus 5) [µM] | IC50 (Human alphaherpesvirus 2) [µM] | IC50 (Human gammaherpesvirus 8) [µM] | IC50 (Human alphaherpesvirus 3) [µM] | IC50 [6] [µM] | IC50 (Human gammaherpesvirus 4) [µM] | IC50 (Human alphaherpesvirus 1) [µM] | SMILES | CC50 [2] [µM] | CC50 at 168 h [3] [µM] | CC50 at 168 h [4] [µM] | CC50 at 168 h [5] [µM] | CC50 at 168 h [7] [µM]
1 | > 20 | 29 | > 300 | > 20 | > 100 | 11.5 | 13 | > 300 | CCCCCCCCOc1nc(N)nc2c1ncn2/C=C1/CC1(CO)CO | > 300 | > 20 | > 20 | > 20 | > 20
2 | > 20 | 17 | > 300 | > 20 | 13.9 | > 20 | 20 | > 300 | COCCOc1nc(N)nc2c1ncn2/C=C1/CC1(CO)CO | > 300 | > 20 | > 20 | > 20 | > 20
3 | > 100 | > 50 | > 300 | > 20 | > 60 | 11.6 | 11.4 | > 300 | CSc1nc(N)nc2c1ncn2/C=C1/CC1(CO)CO | > 300 | > 100 | > 20 | > 20 | > 20
4 | 35 | > 50 | > 300 | > 20 | > 300 | 9.9 | 0.9 | > 300 | Nc1nc(SC2CCCC2)c2ncn(/C=C3/CC3(CO)CO)c2n1 | > 300 | 91 | > 20 | > 20 | > 20
5 | > 20 | > 50 | > 300 | > 20 | > 300 | 5.4 | 7.1 | > 300 | CCCCCCSc1nc(N)nc2c1ncn2/C=C1/CC1(CO)CO | > 300 | 60 | > 20 | > 20 | > 20

Second part, the molecule before the results:

Row | SMILES | IC50 [1] [µM] | IC50 (Human betaherpesvirus 5) [µM] | IC50 (Human alphaherpesvirus 2) [µM] | IC50 (Human gammaherpesvirus 8) [µM] | IC50 (Human alphaherpesvirus 3) [µM] | IC50 [6] [µM] | IC50 (Human gammaherpesvirus 4) [µM] | IC50 (Human alphaherpesvirus 1) [µM] | CC50 [2] [µM] | CC50 at 168 h [3] [µM] | CC50 at 168 h [4] [µM] | CC50 at 168 h [5] [µM] | CC50 at 168 h [7] [µM]
6 | Nc1nc(OCC(F)(F)F)c2ncn(/C=C3/CC3(CO)CO)c2n1 | > 20 | 5.6 | > 300 | 19 | > 300 | 8.9 | 1.4 | > 300 | > 300 | > 20 | > 20 | > 20 | > 20
7 | Nc1nc(OCc2ccccc2)c2ncn(/C=C3/CC3(CO)CO)c2n1 | > 20 | 45 | > 300 | > 20 | 53 | > 20 | > 20 | > 300 | > 300 | > 20 | > 20 | > 20 | > 20
8 | CCCSc1nc(N)nc2c1ncn2/C=C1/CC1(CO)CO | 63 | 42 | > 300 | > 20 | > 300 | 14.3 | > 20 | > 300 | > 300 | 98 | > 20 | > 20 | > 20
9 | CC(C)Sc1nc(N)nc2c1ncn2/C=C1/CC1(CO)CO | 70 | 4 | > 300 | > 20 | > 60 | 7.5 | 3.1 | > 300 | > 300 | 94 | > 20 | > 20 | > 20
10 | CCCCSc1nc(N)nc2c1ncn2/C=C1/CC1(CO)CO | 75 | > 50 | > 300 | > 20 | > 300 | 7 | 2.5 | > 300 | > 300 | 89 | > 20 | > 20 | > 20
